A short description of data set [1]: Body weight of treated mice. The note with it: 3-wk-old FVB/nJ male mice, various regimens. Format: in vivo, mouse. In outline:
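Wild-type male FVB/nJ mice, 3 wk old, about 15 g. Groups received one of: vehicle, daily SC 70 nmol/kg peptide, or microsphere-conjugated peptide. Conjugate dosing was weekly, biweekly or a single dose, either as constant nmol per mouse or as µmol/kg by body weight. Body weights of treated and untreated animals were followed over the study.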

The test system of the next data set is mice. To be noted: 70 nmol/kg; cited from earlier work.
For data set [2], the system named is 3-wk-old FVB/nJ male mice. The experiment in a line: Growth. Format: in vivo, mouse. The note with it: QD 70 nmol/kg SC, 5 wk, n = 6. The method in brief:
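Wild-type male FVB/nJ mice, 3 wk old, groups of 6, were given SC injections once daily of 70 nmol/kg peptide or vehicle for 5 wk. Total body length was nasoanal plus tail length, measured in anesthetized mice positioned with head extended, nose on a horizontal guideline and tail straight. Length change over the period was compared with the vehicle group.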

For another data set, the system named is monkeys. To be noted: 12 nmol/kg; cited from earlier work.
The conditions of data set [3]: literature value; cited from earlier work.
The conditions of data set [4]: mice, QD 70-nmol/kg dose; cited from earlier work.
For data set [5] the following is noted: monkeys, 12 nmol/kg; cited from earlier work.
Data set [6] addresses T1, NPR-B receptor on NIH3T3 cells (Mus musculus, UniProt Q6VVW5).
T1 sequence (Q6VVW5 23-1047 limits assumed): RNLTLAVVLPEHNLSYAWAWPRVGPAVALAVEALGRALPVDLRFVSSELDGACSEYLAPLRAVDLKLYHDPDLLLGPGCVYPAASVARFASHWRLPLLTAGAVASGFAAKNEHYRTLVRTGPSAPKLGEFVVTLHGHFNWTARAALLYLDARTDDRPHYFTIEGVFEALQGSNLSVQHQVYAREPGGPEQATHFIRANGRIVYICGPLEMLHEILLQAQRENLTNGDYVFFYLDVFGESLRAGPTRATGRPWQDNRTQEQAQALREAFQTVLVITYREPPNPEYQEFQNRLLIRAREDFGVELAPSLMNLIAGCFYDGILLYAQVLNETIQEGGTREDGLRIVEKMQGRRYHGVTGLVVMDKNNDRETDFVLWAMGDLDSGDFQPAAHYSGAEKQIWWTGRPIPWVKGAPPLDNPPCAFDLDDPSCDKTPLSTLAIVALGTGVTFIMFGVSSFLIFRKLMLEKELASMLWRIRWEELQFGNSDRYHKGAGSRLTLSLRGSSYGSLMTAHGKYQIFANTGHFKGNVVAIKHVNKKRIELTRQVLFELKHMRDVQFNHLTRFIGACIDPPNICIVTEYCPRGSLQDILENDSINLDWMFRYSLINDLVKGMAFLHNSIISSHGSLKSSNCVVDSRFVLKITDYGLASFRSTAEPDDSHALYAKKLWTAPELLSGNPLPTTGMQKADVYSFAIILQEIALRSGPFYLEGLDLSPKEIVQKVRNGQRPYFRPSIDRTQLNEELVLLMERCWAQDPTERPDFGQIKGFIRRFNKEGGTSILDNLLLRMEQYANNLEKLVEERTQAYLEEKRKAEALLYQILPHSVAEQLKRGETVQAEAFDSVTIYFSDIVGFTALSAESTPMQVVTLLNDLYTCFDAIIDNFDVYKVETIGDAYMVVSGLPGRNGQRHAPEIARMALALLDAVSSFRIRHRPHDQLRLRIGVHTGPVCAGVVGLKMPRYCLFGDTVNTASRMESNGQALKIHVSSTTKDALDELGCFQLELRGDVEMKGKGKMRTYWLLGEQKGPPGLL
The note with it: read-out: EC50, reported; literature values; cited from earlier work.

For another data set, the system named is children with ACH. The note with it: once daily 15 μg/kg SC; cited from earlier work.
The target of data set [7] is T1, NPR-B receptor on NIH3T3 cells. Kind of data set: 3T3 cell NPR-B guanylate cyclase assay. Format: cell-based.
The nature of data set [8]: In vitro degradation at pH 7.4, 37 °C, HPLC analysis. Format: physicochemical.

pEC50: −log10 of the molar value. Read-outs that look alike come from different tables or passages of the source.

For orientation: Cmax means the peak of the concentration-time curve. A word on the pEC50: it is the negative decadic logarithm of the EC50, by convention in mol/L. On to `CC[C@H](C)[C@@H]1NC(=O)[C@H](CCCNC(=N)N)NC(=O)[C@H](CC(=O)O)NC(=O)[C@H](CC(C)C)NC(=O)[C@H](CCCCN)NC(=O)[C@H](CC(C)C)NC(=O)CNC(=O)[C@H](Cc2ccccc2)NC(=O)[C@@H](NC(=O)CNC(=O)[C@H](CCCCN)NC(=O)[C@H](CO)NC(=O)[C@H](CC(C)C)NC(=O)CNC(=O)[C@H](CCCCN)NC(=O)[C@H](CCCCN)NC(=O)[C@H](CC(N)=O)NC(=O)[C@H](C)NC(=O)CNC(=O)[C@H](CCCCN)NC(=O)[C@H](Cc2ccc(O)cc2)NC(=O)[C@H](CCCCN)NC(=O)[C@H](CCCNC(=N)N)NC(=O)[C@H](C)NC(=O)[C@H](CC(N)=O)NC(=O)[C@@H]2CCCN2C(=O)[C@H](Cc2c[nH]cn2)NC(=O)[C@H](CCC(=O)O)NC(=O)[C@H](CCC(N)=O)NC(=O)CNC(=O)[C@@H]2CCCN2)CSSC[C@@H](C(=O)O)NC(=O)CNC(=O)[C@H](CC(C)C)NC(=O)CNC(=O)[C@H](CO)NC(=O)[C@H](CCSC)NC(=O)[C@H](CO)NC(=O)CNC1=O` [vosoritide], for which the “body weights of treated versus untreated mice” value in data set [1] is given as “no difference”. The “blood pressure and heart rate” value in the data set on mice is “acute decreases in blood pressure and increases in heart rate within acceptable limits”. Besides, in data set [2], the “growth (TBL) exceeding that of the vehicle control group at study end” value was 100%. Besides, the “systemic BP or HR” value in the data set on monkeys is reported as “no changes in systemic BP or HR”. In addition, the Cmax in data set [3] was around 0.005 µM; in data set [4], 0.2 µM; in [5], around 0.01 µM. Besides, the pEC50 in [6] was 8.31; in data set [7], 7.96. Further, the annualized growth velocity result in the data set on children with ACH is reported as “sustained increase in the annualized growth velocity”. Also, the side effect profile result in the data set with children with ACH is recorded as “mild side effect profile”. For the same molecule, in [8] (100 µM, 10 mM sodium phosphate, 0.13 M NaCl, pH 7.4, 37 °C, HPLC), the “degradation t1/2” value is around 170 h. The t1/2 for degradation in data set [8] (physiological pH and temperature) is at most 1 wk.
